Measurements from different studies.
Lines come from different studies, so protocols differ.
Target: Vasopressin V1a receptor (AVPR1A, Homo sapiens, UniProt P37288)

Structure (SMILES) | effect on | method | tested at | endpoint | result
COCc1c(-c2cc3cc(C)cc(OC)c3s2)c2c(N)ncnn2c1CN1CCNC(=O)C1 | ligand displacement | radioligand | 10 µM | inhibition | -11%
CCN(CC)CCCC[C@H](NC(=O)[C@H](CC(C)C)NC(=O)[C@H](C)NC(=O)[C@H](Cc1ccccc1)NC(=O)c1ccc(C(C)(C)C)cc1)C(=O)N[C@@H](CO)C(=O)OC | ligand displacement | radioligand | 10 µM | remaining binding | 14.6%
CN(CCN1CCC(OC(=O)Nc2ccccc2-c2ccccc2)CC1)C(=O)c1ccc(CN2CCC(C(N)=O)CC2)cc1 | ligand displacement | radioligand | 1 µM | inhibition | 5%
c1ccc(C(NCCNC(c2ccccc2)c2ccccc2)c2ccccc2)cc1 | cell-free assay |  | 10 µM | inhibition | -1%
Nc1ncc(-c2nc(N3CCOCC3)nc(N3CCOCC3)n2)c(C(F)F)n1 | cell-free assay | radioligand | 10 µM | remaining signal | 104%
O=C(Nc1cccnn1)N1CCN([C@@H]2CCOc3cc(C(F)(F)F)ccc32)CC1 | ligand displacement |  | 20 µM | inhibition | 5%
C[C@H](C(=O)N[C@H]1COc2ccccc2[C@@H]1S(C)(=O)=O)c1ccc(F)cc1 | cell-free assay |  | 10 µM | inhibition | -23%
Clc1ccc2c(C3CCN(CCc4c[nH]c5ccccc45)CC3)c[nH]c2c1 | ligand displacement | radioligand | 10 µM | inhibition | 2%
COc1ccc(S(=O)(=O)N2CCCCC2)cc1C | ligand displacement | radioligand | 10 µM | inhibition | < 30%
